{
  "source": "paper PMC4416029",
  "about": "(Behavioural Pharmacology, 2015)",
  "key": {"[1]": {"test": "Body weight during 19-day treatment, L66 and WT mice", "type": "in vivo, mouse", "settings": "5–45 mg/kg oral, 19 days, LMTX in this case LMTB"}, "[2]": {"system": "wild-type (WT) control mice", "test": "Visible platform task in the water maze, WT mice", "type": "in vivo, mouse", "in_short": "(§1)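 Mice aged 5 months (L1 and WT) received 15 or 45 mg/kg by oral gavage for 5 weeks (Monday–Friday), with dosing continued during testing 1 h before the first trial. Cued training lasted 4 days at 4 trials/day in a 1.5 m pool with water at 21±1°C, curtains drawn and a flagged platform moved daily among 20 sites. Each trial allowed 60 s, with a 2 s stay and a 10-min intertrial interval. Path length and swim speed were video-tracked.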"}, "L1 mice": {"system": "L1 mice", "test": "Behavioural reactions observed on treatment, L1 histology cohorts", "type": "in vivo, mouse", "settings": "75 mg/kg oral, transient"}, "[3]": {"system": "mitochondrial β-oxidation", "settings": "ref Visarius et al., 1997; cited from earlier work"}, "[4]": {"system": "Line 1 (L1) tau transgenic mice", "test": "Problem-solving task in the water maze", "type": "in vivo, mouse", "in_short": "as §1"}, "[5]": {"system": "Line 66 (L66) tau transgenic mice", "test": "RotaRod motor performance and motor learning, L66 mice", "type": "in vivo, mouse", "in_short": "(§2)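 On a four-lane rat RotaRod, pretreatment trials in week 1 were used for cohort matching. Mice then received 2 weeks of daily oral dosing (Monday–Sunday, 08.00–10.00 h): L66 at 5, 15 or 45 mg/kg, WT at 45 mg/kg only. Post-treatment training in week 4 continued dosing 1 h before the first trial. Time to fall was recorded over 12 trials. Learning was scored as trial 12 minus trial 1, and memory as pretreatment versus post-treatment trial 1.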"}, "[6]": {"test": "Measurement of methylthioninium levels in the brain of L66 mice", "type": "in vivo, mouse"}, "aggregated tau in Line 1": {"target": "aggregated tau in Line 1 (Homo sapiens, UniProt P10636)", "sequence (P10636 613-707)": "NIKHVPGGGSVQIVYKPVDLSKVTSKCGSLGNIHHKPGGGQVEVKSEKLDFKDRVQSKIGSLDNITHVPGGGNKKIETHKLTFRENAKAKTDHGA", "test": "Immunohistochemical counts of tau-reactive neurons", "type": "in vivo, mouse", "settings": "L1 mice, 45 mg/kg oral, 19 days", "in_short": "(§3)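 Separate histology cohorts were killed by Euthatal overdose 1 h after the last dose. Brains were removed, paraformaldehyde-fixed and paraffin-embedded. Sixteen 3-μm sections per brain were stained together with WT, L1 and L66 controls, using mAb 7/51 (hybridoma supernatant 1:300) with HRP anti-mouse detection and haematoxylin counterstain. Tau-reactive neurons were counted by region, expressed as ln(count+1) and as percentage reduction versus zero dose.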"}, "aggregated tau in L66": {"target": "aggregated tau in L66 (Homo sapiens, UniProt P10636, G652D/P618S)", "sequence (P10636 1-441 isoform P10636-8 P301S/G335D)": "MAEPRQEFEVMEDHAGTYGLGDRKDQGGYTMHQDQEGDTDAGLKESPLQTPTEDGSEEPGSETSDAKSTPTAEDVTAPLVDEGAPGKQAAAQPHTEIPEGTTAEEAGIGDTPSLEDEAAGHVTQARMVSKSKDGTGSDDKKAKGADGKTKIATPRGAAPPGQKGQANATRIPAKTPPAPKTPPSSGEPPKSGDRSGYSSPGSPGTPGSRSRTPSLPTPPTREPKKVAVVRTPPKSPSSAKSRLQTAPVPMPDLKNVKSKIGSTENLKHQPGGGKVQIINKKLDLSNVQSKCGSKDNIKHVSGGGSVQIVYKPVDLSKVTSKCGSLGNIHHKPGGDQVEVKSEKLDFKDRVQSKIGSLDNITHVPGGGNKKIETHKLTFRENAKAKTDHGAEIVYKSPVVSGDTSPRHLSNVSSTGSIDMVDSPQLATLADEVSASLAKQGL", "test": "Immunohistochemical counts of tau-reactive neurons", "type": "in vivo, mouse", "settings": "L66 heterozygous, 8–9 months, MTC 45 mg/kg (35.1 mg MT/kg), 3 weeks", "in_short": "as §3"}, "[7]": {"system": "wild-type (WT) control mice", "test": "RotaRod motor performance, WT mice", "type": "in vivo, mouse", "settings": "45 mg/kg oral", "in_short": "as §2"}, "[8]": {"system": "Alzheimer's disease patients", "settings": "AD of mild or moderate severity, 24 weeks; ref Wischik et al., 2015; cited from earlier work"}, "[9]": {"test": "Body weight over 8 weeks of oral treatment, L1 and WT mice", "type": "in vivo, mouse", "settings": "over 8 weeks of oral administration; identical in WT and L1 cohorts; drug exposure did not differ from vehicle"}},
  "data": [
    {"substance": "3,7-bis(dimethylamino)phenothiazin-5-ylium chloride [MTC]", "values": [
      {"measurement": "effect on body weight compared with vehicle controls", "setting": "[1]", "result": "dose-dependent weight loss"},
      {"measurement": "effect on path length to visible platform", "setting": "[2]; 15 mg/kg oral", "result": "improvement"},
      {"measurement": "effect on path length to visible platform", "setting": "[2]; 45 mg/kg oral", "result": "did not differ from controls"},
      {"measurement": "behavioural reactions", "setting": "L1 mice", "result": "hunched posture, low activity, piloerection"},
      {"measurement": "concentration for enhancement of mitochondrial β-oxidation", "setting": "[3]", "result": 0.3, "unit": "µmol/L"},
      {"measurement": "effect on swim speed", "setting": "[4]; L1 and WT mice, 15 and 45 mg/kg oral, visible platform task", "result": "did not alter the velocity"},
      {"measurement": "effect on mean number of trials to criterion (three spatial problems)", "setting": "[4]; L1 mice, 15 mg/kg oral", "result": "longer training required to meet criterion"},
      {"measurement": "effect on mean number of trials to criterion (three spatial problems)", "setting": "[4]; L1 mice, 45 mg/kg oral", "result": "impairment was reversed"},
      {"measurement": "effect on path length to visible platform", "setting": "[4]; L1 mice, 15 and 45 mg/kg oral, 4 days cued training", "result": "No drug effect"},
      {"measurement": "dose required to produce benefit in spatial problem-solving water maze task", "setting": "[4]; L1 mice, oral, 8 weeks, dose as weight of compound", "result": 45, "unit": "mg/kg"},
      {"measurement": "effect on post-treatment RotaRod performance vs vehicle", "setting": "[5]; 5 mg/kg oral", "result": "significant benefit"},
      {"measurement": "effect on post-treatment RotaRod performance vs vehicle", "setting": "[5]; 15 mg/kg oral", "result": "significant benefit"},
      {"measurement": "effect on motor learning (difference between trial 1 and trial 12)", "setting": "[5]; all doses (5, 15, 45 mg/kg)", "result": "full recovery of motor learning"},
      {"measurement": "lowest effective dose, correction of motor learning on RotaRod", "setting": "[5]; oral, 19 days (5 mg/kg of compound)", "result": 4, "unit": "mg MT/kg"},
      {"measurement": "brain MT concentration with evidence of plateauing of RotaRod performance", "setting": "[6]; 5 or 15 mg/kg, LMTX in this case LMTB", "result": 0.6, "unit": "mmol/L"},
      {"measurement": "mean brain concentration of total MT", "setting": "[6]; lowest effective dose (4 mg MT/kg), oral", "result": "150 ± 10", "unit": "nM"},
      {"measurement": "reduction in tau-reactive neurons, subiculum", "setting": "aggregated tau in Line 1", "result": 83, "unit": "%"},
      {"measurement": "percentage reduction in counts compared with zero dose, mean over region", "setting": "aggregated tau in L66", "result": 44, "unit": "%"},
      {"measurement": "effect on post-treatment RotaRod performance vs vehicle", "setting": "[7]", "result": "did not affect the performance"},
      {"measurement": "minimum effective dose at clinical and molecular imaging endpoints", "setting": "[8]", "result": 138, "unit": "mg MT/day"},
      {"measurement": "weight loss", "setting": "[9]", "result": "15–20%"}
    ]}
  ]
}
